Paper PMC4332869 (Cancer chemotherapy and pharmacology, 2010)
Like-named read-outs stand apart in the source and are kept apart here.

How the values were obtained:
A375 cell line = assay: Anti-proliferative response in cells grown in culture; type: cell-based, human; conditions: data not shown
[1] = Plasma pharmacokinetics in A375 tumor-bearing nude mice; type: in vivo, mouse; conditions: for AUC: AUC0–24 h
Method in brief: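 Tumor-bearing nude mice got oral 5 or 10 mg/kg once, or 10 mg/kg daily for 7 days (tumors ≥600 mm3), as suspension in 1% Tween 80/PBS. Plasma came by cardiac exsanguination under isoflurane at 0.5–24 h (single) or 1–24 h after the last dose, n = 4. Acetonitrile/methanol extraction with analog internal standard. LC/MS/MS MRM, N-desmethyl m/z 445→287. Noncompartmental analysis; AUC by trapezoidal rule.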

[2] = test system: A375 human melanoma xenograft tumors; assay: Tumor apoptosis; type: in vivo, mouse; conditions: A375 xenograft tumor sections, versus vehicle
Method in brief: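 A375 xenograft tumors from oral-dosed and vehicle nude mice were formalin-fixed and paraffin-embedded, then cut into 5 μm sections. Sections were stained by TUNEL (TMR red in situ cell death kit) for apoptosis and by H&E for necrotic area, then imaged by fluorescence microscopy.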

patients = conditions: ref [1], cited from earlier work
[3] = test system: tumor ERK phosphorylation (MEK1/2 inhibition); assay: Inhibition of tumor ERK phosphorylation by western blot; type: in vivo, mouse; conditions: A375 tumor
Method in brief: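 Male athymic BALB/c nude mice carrying s.c. rear-flank A375 xenografts (5 million cells in 4:1 serum-free RPMI:Matrigel), tumors ≥400 mm3, got one oral gavage of 5 or 10 mg/kg in 1% Tween 80/PBS. Four mice were killed per time point (0.5–24 h). Frozen tumor was sonicated in Triton/Tris pH 7.5 lysis buffer, then SDS-PAGE with pERK/ERK immunoblot. % inhibition = 100×(1 − treated pERK/ERK ÷ vehicle pERK/ERK).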

[4] = cited from earlier work; for AUC: AUC0–12 h
[5] = Tissue and tumor distribution in A375 tumor-bearing nude mice; type: in vivo, mouse; conditions: for P:TAUC: plasma to tissue AUC ratio
[6] = metabolite in mouse plasma, AZD6244 5 mg/kg single oral dose
[7] = metabolite in mouse plasma, AZD6244 10 mg/kg once daily 7 days, steady state
[8] = metabolite in mouse plasma, AZD6244 10 mg/kg single oral dose
[9] = mouse plasma, 5 mg/kg single oral dose
[10] = mouse plasma, 10 mg/kg oral once daily 7 days, steady state
[11] = mouse plasma, 10 mg/kg single oral dose
[12] = nude, mouse, plasma, po, 5 mg/kg
[13] = nude, mouse, plasma, po, 10 mg/kg
[14] = human plasma, 100 mg single dose, ref Adjei et al. [1]

O=C(NOCCO)c1cc2[nH]cnc2c(F)c1Nc1ccc(Br)cc1Cl [AZD6244-N-desmethyl]
potency of cellular growth inhibition in vitro relative to parent (A375 cell line): approximately twice the potency of the parent | AUC0–24 h [1, 6]: 3,597 ng/(mL h) | Cmax [1, 6]: 505 ng/mL | T1/2γ [1, 6]: 3.68 h | Tmax [1, 6]: 1.0 h | AUC0–24 h [1, 7]: 3,709 ng/(mL h) | Cmax [1, 7]: 554 ng/mL | T1/2γ [1, 7]: 2.37 h | Tmax [1, 7]: 1.0 h | AUC0–24 h [1, 8]: 4,993 ng/(mL h) | Cmax [1, 8]: 865 ng/mL | T1/2γ [1, 8]: 2.79 h | Tmax [1, 8]: 2.0 h

Cn1cnc2c(F)c(Nc3ccc(Br)cc3Cl)c(C(=O)NOCCO)cc21 [AZD6244]
apoptotic cells as measured by TUNEL [2]: slight increase in apoptotic cells as measured by TUNEL, this increase was not statistically significant | necrotic area [2]: no difference in necrotic area | T1/2γ [1, 9]: 2.81 h | AUC [1, 9]: 11,910 ng/(mL h) | T1/2γ [1, 10]: 2.29 h | AUC [1, 10]: 17,525 ng/(mL h) | T1/2γ [1, 11]: 2.62 h | AUC [1, 11]: 18,976 ng/(mL h) | CL/F [1, 12]: 6.67 mL/min/kg | Cmax [1, 12]: 2970 ng/mL | Tmax [1, 12]: 0.5 h | Vd/F [1, 12]: 1.7 L/kg | CL/F [1, 13]: 8.33 mL/min/kg | Cmax [1, 13]: 3350 ng/mL | Tmax [1, 13]: 2 h | Vd/F [1, 13]: 2 L/kg | patients with stable disease of five or more months (patients; 9 of 54 patients): 16% | tolerability (patients; most common toxicity skin rash, diarrhea, nausea and fatigue): well tolerated | peak inhibition of phosphorylated ERK ([3]; 5 mg/kg single dose): 72% | peak inhibition of phosphorylated ERK ([3]; 10 mg/kg single dose): 80% | human AUC ([4]; clinical exposure compared with mouse 10 mg/kg once daily, ref [1]): 10,012 ng/(mL h) | AUC [4, 14]: 3,124 ng/(mL h) | Cmax [4, 14]: 807 ng/mL | T1/2γ [4, 14]: 4.5 h | AUC ([4]; human plasma, 100 mg steady state, ref Adjei et al. [1]): 5,006 ng/(mL h) | AUC0–12 h ([4]; humans given 100 mg AZD6244 free-base suspension BID, ref [1]): 3,124 ng/(mL h) | AUC0–12 h ([4]; humans given 200 mg AZD6244 free-base suspension BID, ref [1]): 5,234 ng/(mL h) | AUC0–12 h ([5]; gut, 5 mg/kg, single dose): 5,008 ng/(g h) | AUC0–12 h ([5]; gut, 10 mg/kg, single dose): 6,845 ng/(g h) | AUC0–12 h ([5]; gut, 10 mg/kg, steady state): 2,278 ng/(g h) | AUC0–12 h ([5]; liver, 5 mg/kg, single dose): 4,356 ng/(g h) | Cmin ([5]; liver, 5 mg/kg, single dose): 299 ng/g | AUC0–12 h ([5]; liver, 10 mg/kg, single dose): 8,028 ng/(g h) | Cmin ([5]; liver, 10 mg/kg, single dose): 110 ng/g | AUC0–12 h ([5]; liver, 10 mg/kg, steady state): 6,781 ng/(g h) | Cmin ([5]; liver, 10 mg/kg, steady state): 100 ng/g | ratio of free drug in plasma to free drug in tissue (fB/fT) ([5]; mouse, single oral dose): 1.8 | AUC0–12 h ([5]; muscle, 10 mg/kg, single dose): 667 ng·h/g | Cmin ([5]; muscle, 10 mg/kg, single dose): 896 ng/g | Cmin ([5]; muscle, 10 mg/kg, steady state): 1,649 ng/g | Cmax ([5]; nude, mouse, gut, po, 5 mg/kg, single dose): 1220 ng/g | Cmax ([5]; nude, mouse, gut, po, 10 mg/kg, single dose): 1930 ng/g | Cmax at 1 week ([5]; nude, mouse, gut, po, 10 mg/kg, steady state): 6780 ng/g | half-life ([5]; nude, mouse, gut, po, 10 mg/kg, t1/2, gut, single dose): 1 h | Tmax ([5]; nude, mouse, liver, lung, kidney, gut, muscle, skin, tumor, po, 10 mg/kg): 0.5 to 2 h | Cmax ([5]; nude, mouse, lung, po, 5 mg/kg, single dose): 206 ng/g | Cmax ([5]; nude, mouse, lung, po, 10 mg/kg, single dose): 327 ng/g | half-life ([5]; nude, mouse, lung, po, 10 mg/kg, t1/2, lung, single dose): 1 h | Cmax at 1 week ([5]; nude, mouse, muscle, po, 10 mg/kg, steady state): 2040 ng/g | Cmax ([5]; nude, mouse, skin, po, 5 mg/kg, single dose): 136 ng/g | Cmax ([5]; nude, mouse, skin, po, 10 mg/kg, single dose): 169 ng/g | Cmax ([5]; nude, mouse, tumor, po, 5 mg/kg, single dose): 501 ng/g | Cmax ([5]; nude, mouse, tumor, po, 10 mg/kg, single dose): 861 ng/g | Cmax ([5]; nude, mouse, tumor, po, 10 mg/kg, steady state): 487 ng/g | P:TAUC ([5]; gut, 5 mg/kg, single dose): 2.28 | P:TAUC ([5]; gut, 10 mg/kg, single dose): 2.66 | P:TAUC ([5]; gut, 10 mg/kg, steady state): 7.41 | P:TAUC ([5]; liver, 5 mg/kg, single dose): 2.62 | P:TAUC ([5]; liver, 10 mg/kg, single dose): 2.27 | P:TAUC ([5]; liver, 10 mg/kg, steady state): 2.49 | P:TAUC ([5]; lung, 5 mg/kg, single dose): 10.55 | P:TAUC ([5]; lung, 10 mg/kg, single dose): 7.45 | P:TAUC ([5]; muscle, 5 mg/kg, single dose): 14.06 | P:TAUC ([5]; muscle, 10 mg/kg, single dose): 27.33 | P:TAUC ([5]; muscle, 10 mg/kg, steady state): 18.16 | P:TAUC ([5]; skin, 5 mg/kg, single dose): 14.25 | P:TAUC ([5]; skin, 10 mg/kg, single dose): 16.56 | P:TAUC ([5]; tumor, 5 mg/kg, single dose): 3.17 | P:TAUC ([5]; tumor, 10 mg/kg, single dose): 3.82 | P:TAUC ([5]; tumor, 10 mg/kg, steady state): 4.45 | AUC0–12 h ([5]; skin, 5 mg/kg, single dose): 802 ng·h/g | AUC0–12 h ([5]; tumor, 5 mg/kg, single dose): 3,601 ng/(g h) | Cmin ([5]; tumor, 5 mg/kg, single dose): 44 ng/g | AUC0–12 h ([5]; tumor, 10 mg/kg, single dose): 4,776 ng/(g h) | Cmin ([5]; tumor, 10 mg/kg, single dose): 130 ng/g | Cmin ([5]; tumor, 10 mg/kg, steady state): 52 ng/g
